Laboratory results taken from the M2OR odorant receptor database.

Tests used:
Settings in all cases: stereoisomer not certain
OR6X1 (Homo sapiens) = OR6X1 (Homo sapiens) (UniProt Q8NH79)
Summary of the method: (§1)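 Transient luciferase assays in mammalian cell lines were common, though methods varied by source. The values come from published papers and their supplementary material, with extra details from the original authors when needed. Responsive refers to a measured signal the original authors judged statistically different from baseline, and non-responsive (inactive) to the remainder.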

OR6Y1 (Homo sapiens) = OR6Y1 (Homo sapiens) (UniProt Q8NGX8)
Chain of OR6Y1 (Homo sapiens) (Q8NGX8 whole entry): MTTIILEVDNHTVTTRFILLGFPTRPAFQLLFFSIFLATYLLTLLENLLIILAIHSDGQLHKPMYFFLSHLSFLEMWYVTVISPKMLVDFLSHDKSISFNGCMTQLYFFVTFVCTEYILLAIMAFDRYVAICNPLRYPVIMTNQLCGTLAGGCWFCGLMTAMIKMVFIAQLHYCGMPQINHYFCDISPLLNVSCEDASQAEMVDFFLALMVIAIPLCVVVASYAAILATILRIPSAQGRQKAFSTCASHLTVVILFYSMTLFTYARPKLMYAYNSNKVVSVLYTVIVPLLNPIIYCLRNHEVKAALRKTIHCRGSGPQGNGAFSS
Summary of the method: as §1

OR7A10 (Homo sapiens) = OR7A10 (Homo sapiens) (UniProt O76100)
Chain of OR7A10 (Homo sapiens) (O76100 whole entry): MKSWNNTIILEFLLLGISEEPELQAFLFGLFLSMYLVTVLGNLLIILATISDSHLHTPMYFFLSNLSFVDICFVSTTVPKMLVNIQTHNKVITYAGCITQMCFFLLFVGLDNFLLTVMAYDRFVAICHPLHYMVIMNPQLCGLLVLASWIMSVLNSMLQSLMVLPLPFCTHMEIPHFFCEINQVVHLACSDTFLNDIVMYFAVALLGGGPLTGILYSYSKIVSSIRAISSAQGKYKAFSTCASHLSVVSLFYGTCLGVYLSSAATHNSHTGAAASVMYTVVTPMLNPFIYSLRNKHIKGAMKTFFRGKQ
Summary of the method: as §1

OR7A17 (Homo sapiens) = OR7A17 (Homo sapiens) (UniProt O14581)
Chain of OR7A17 (Homo sapiens) (O14581 whole entry): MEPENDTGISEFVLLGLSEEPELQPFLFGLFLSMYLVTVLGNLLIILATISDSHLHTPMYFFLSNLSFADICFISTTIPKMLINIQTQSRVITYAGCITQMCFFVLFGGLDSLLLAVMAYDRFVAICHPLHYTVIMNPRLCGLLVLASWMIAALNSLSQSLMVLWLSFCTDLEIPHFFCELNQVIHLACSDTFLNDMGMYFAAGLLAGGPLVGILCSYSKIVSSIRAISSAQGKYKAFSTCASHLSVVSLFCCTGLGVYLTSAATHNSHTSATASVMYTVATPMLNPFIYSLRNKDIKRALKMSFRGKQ
Summary of the method: as §1

OR7A5 (Homo sapiens) = OR7A5 (Homo sapiens) (UniProt Q15622)
Chain of OR7A5 (Homo sapiens) (Q15622 whole entry): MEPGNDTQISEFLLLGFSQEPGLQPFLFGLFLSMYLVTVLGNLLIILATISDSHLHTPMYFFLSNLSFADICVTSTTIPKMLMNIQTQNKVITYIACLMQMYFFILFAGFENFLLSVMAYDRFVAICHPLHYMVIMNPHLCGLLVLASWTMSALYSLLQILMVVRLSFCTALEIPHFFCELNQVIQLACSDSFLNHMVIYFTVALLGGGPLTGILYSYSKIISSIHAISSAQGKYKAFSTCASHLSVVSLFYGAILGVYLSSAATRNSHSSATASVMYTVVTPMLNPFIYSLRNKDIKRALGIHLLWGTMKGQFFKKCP
Summary of the method: as §1

OR7A5 M81I = test system: OR7A5 M81I
Chain of OR7A5 M81I (as listed by the source, stated change not applied): as the sequence (Q15622 whole entry) above, with M81I counted along it
Summary of the method: as §1

OR7C1 (Homo sapiens) = OR7C1 (Homo sapiens) (UniProt O76099)
Chain of OR7C1 (Homo sapiens) (O76099 whole entry): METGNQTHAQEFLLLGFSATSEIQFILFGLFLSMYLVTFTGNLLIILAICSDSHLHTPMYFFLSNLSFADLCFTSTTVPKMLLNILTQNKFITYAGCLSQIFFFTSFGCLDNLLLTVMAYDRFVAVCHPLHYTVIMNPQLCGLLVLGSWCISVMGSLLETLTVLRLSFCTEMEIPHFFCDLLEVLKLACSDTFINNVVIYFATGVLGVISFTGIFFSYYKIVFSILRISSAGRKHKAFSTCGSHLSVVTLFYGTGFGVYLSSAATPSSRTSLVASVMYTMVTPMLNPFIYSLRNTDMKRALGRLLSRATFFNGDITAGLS
Summary of the method: as §1

OR7C1 V126I E171K = test system: OR7C1 V126I E171K
Summary of the method: as §1

OR7C2 (Homo sapiens) = OR7C2 (Homo sapiens) (UniProt O60412)
Chain of OR7C2 (Homo sapiens) (O60412 whole entry): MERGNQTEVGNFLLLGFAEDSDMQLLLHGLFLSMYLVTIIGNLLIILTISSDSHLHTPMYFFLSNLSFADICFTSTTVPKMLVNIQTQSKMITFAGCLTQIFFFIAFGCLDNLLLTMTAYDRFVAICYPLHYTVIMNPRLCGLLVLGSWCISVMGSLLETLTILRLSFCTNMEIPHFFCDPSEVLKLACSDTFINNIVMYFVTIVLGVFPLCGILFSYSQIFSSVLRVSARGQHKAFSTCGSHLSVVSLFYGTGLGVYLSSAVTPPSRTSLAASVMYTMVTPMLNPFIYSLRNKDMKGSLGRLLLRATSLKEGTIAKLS
Summary of the method: as §1

OR7D2 (Homo sapiens) = OR7D2 (Homo sapiens) (UniProt Q96RA2)
Chain of OR7D2 (Homo sapiens) (Q96RA2 whole entry): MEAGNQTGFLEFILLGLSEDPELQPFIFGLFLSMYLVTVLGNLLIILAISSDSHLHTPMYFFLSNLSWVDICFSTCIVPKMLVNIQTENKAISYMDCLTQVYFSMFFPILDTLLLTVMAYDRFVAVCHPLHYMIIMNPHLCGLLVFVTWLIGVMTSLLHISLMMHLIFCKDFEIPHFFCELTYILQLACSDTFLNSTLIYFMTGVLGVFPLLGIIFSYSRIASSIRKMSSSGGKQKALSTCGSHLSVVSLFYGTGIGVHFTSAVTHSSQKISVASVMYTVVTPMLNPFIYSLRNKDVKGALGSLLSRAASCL
Summary of the method: as §1

OR7D4 (Homo sapiens) = target: T1, OR7D4 (Homo sapiens) (UniProt Q8NG98)
T1 sequence (whole entry): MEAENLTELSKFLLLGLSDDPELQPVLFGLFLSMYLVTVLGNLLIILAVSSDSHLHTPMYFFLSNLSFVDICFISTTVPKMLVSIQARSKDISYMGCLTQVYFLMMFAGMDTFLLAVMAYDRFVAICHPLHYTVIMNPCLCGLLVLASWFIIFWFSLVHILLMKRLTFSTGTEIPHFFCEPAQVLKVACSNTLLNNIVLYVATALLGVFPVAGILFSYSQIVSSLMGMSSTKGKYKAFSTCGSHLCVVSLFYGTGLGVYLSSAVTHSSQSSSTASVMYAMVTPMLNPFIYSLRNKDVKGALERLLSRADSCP
Summary of the method: as §1

OR7D4 R88W = test system: OR7D4 R88W
Chain of OR7D4 R88W (as listed by the source, stated change not applied): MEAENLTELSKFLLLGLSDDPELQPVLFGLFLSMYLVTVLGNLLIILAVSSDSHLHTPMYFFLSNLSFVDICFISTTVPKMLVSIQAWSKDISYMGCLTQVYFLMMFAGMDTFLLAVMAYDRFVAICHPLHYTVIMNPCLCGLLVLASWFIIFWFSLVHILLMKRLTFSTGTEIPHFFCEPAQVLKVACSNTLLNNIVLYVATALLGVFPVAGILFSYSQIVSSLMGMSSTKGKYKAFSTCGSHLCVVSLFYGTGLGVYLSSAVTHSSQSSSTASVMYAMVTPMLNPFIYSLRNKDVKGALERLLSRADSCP
Summary of the method: as §1

OR7D4 = test system: OR7D4
Chain of OR7D4 (as listed by the source): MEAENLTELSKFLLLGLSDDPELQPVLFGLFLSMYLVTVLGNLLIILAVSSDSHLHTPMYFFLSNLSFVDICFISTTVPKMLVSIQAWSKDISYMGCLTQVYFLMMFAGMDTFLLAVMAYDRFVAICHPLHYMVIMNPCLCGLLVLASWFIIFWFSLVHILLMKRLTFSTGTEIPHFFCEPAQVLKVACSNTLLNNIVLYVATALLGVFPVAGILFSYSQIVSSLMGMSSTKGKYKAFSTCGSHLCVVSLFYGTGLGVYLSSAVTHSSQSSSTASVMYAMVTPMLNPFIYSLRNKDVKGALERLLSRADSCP
Summary of the method: as §1

OR7E24 (Homo sapiens) = OR7E24 (Homo sapiens) (UniProt Q6IFN5)
Chain of OR7E24 (Homo sapiens) (Q6IFN5 whole entry): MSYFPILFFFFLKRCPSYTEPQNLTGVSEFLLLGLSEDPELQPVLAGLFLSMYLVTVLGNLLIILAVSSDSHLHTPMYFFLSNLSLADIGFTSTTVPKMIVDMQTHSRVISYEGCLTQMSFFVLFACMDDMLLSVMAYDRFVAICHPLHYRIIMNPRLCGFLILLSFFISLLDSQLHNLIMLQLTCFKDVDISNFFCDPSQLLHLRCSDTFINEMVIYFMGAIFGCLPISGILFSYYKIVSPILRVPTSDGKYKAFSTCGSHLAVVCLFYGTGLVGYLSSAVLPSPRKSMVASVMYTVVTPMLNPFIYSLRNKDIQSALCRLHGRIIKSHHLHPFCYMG
Summary of the method: as §1

OR7G1 (Homo sapiens) = OR7G1 (Homo sapiens) (UniProt Q8NGA0)
Chain of OR7G1 (Homo sapiens) (Q8NGA0 whole entry): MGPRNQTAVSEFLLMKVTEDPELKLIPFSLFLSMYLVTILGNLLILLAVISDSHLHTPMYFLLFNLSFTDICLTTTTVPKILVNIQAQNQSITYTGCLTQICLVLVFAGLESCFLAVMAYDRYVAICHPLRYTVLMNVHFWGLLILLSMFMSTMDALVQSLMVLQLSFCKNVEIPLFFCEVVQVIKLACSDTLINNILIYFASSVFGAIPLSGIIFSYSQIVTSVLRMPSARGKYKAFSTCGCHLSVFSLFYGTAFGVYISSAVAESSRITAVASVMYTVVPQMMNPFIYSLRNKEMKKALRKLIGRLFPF
Summary of the method: as §1

OR7G2 = test system: OR7G2
Chain of OR7G2 (as listed by the source): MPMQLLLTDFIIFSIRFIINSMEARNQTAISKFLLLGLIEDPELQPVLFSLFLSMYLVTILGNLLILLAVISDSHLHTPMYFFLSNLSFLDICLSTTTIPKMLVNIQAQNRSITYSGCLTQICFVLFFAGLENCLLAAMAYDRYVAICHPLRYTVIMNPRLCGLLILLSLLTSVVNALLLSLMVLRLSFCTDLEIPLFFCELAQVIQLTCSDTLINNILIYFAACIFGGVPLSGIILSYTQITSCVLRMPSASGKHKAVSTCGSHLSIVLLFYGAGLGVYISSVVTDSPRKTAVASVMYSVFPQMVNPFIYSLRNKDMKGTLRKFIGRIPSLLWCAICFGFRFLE
Summary of the method: as §1

OR7G3 (Homo sapiens) = OR7G3 (Homo sapiens) (UniProt Q8NG95)
Chain of OR7G3 (Homo sapiens) (Q8NG95 whole entry): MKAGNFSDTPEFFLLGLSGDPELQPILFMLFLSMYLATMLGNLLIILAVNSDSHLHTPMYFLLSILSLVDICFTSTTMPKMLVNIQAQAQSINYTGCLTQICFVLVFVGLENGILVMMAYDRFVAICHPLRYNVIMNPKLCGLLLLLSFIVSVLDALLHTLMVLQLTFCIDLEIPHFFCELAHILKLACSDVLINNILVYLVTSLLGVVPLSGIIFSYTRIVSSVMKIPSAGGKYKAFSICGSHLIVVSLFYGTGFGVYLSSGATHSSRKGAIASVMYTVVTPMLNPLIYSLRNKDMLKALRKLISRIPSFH
Summary of the method: as §1

OR7G3 M29V = test system: OR7G3 M29V
Chain of OR7G3 M29V (as listed by the source, stated change not applied): as the sequence (Q8NG95 whole entry) above, with M29V counted along it
Summary of the method: as §1

OR8A1 (Homo sapiens) = OR8A1 (Homo sapiens) (UniProt Q8NGG7)
Chain of OR8A1 (Homo sapiens) (Q8NGG7 whole entry): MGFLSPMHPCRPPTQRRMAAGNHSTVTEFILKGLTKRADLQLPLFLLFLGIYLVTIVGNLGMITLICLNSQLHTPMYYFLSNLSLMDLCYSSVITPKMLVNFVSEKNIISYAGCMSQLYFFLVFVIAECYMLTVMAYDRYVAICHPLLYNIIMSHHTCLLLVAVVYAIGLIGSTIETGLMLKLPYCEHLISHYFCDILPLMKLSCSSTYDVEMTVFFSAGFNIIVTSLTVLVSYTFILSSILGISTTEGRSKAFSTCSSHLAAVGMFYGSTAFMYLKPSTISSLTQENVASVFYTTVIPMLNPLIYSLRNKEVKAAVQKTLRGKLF
Summary of the method: as §1

OR7G2 (Homo sapiens) = OR7G2 (Homo sapiens) (UniProt Q8NG99)
Summary of the method: as §1

Measured: odorant receptor agonist call;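 further: active if original authors judged signal statistically different from baseline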

Chain of OR6X1 (Homo sapiens) (Q8NH79 whole entry): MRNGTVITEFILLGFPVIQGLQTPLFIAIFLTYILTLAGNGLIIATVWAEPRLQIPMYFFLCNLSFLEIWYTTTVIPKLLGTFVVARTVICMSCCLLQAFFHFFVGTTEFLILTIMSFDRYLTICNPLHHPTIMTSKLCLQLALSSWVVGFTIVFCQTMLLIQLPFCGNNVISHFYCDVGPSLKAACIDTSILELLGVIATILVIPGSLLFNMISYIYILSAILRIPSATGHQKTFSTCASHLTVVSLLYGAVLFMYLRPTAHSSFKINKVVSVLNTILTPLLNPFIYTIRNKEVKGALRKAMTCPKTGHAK

C=CCOC(=O)Cc1ccccc1
not listed: OR7G2 (Homo sapiens)
inactive: all other assays above

C=C(C)C1CCC2(C)OOC(C1)O2 (stereo not given)
inactive: OR7D4 (Homo sapiens) | OR7D4

Cc1c([N+](=O)[O-])c(C)c([N+](=O)[O-])c(C(C)(C)C)c1[N+](=O)[O-]
not listed: OR7A5 M81I | OR7C1 V126I E171K | OR7D4 R88W | OR7D4 | OR7G2 | OR7G3 M29V
inactive: all other assays above
